In brackets after ≈: the same amount, converted by molar mass. Activity calls are given as the source filed them. The calls are words filed in the database; no cut-off is given here.
Tests used:
[1] = system: Bacillus subtilis; assay: Antimicrobial activity against Bacillus subtilis at 5 ug; type: functional, organism-based
Procedure, shortened: (§1)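 Direct bioautography: each compound is spotted onto TLC plates and the solvent evaporated. The test organism is then grown directly on the plate. Growth inhibition is scored at the spot as active (+) or very active (++). Where a number is given, it is the radius in mm of the inhibition zone around the spot.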

[2] = Cytotoxicity against human U373 cells; type: functional, U-373MG ATCC; details: U373 MG, read-out: ED50 (the source's name)
[3] = Inhibition of PKC
[4] = system: Escherichia coli; assay: Antimicrobial activity against Escherichia coli at 1 ug; type: functional, organism-based; procedure, shortened: as §1
[5] = system: HT-1080; assay: Cytotoxicity against human HT1080 cells; type: functional; details: read-out: ED50 (the source's name)
[6] = system: Escherichia coli; assay: Antimicrobial activity against Escherichia coli at 10 ug; type: functional, organism-based; procedure, shortened: as §1
[7] = system: Bacillus subtilis; assay: Antimicrobial activity against Bacillus subtilis at 10 ug; type: functional, organism-based; procedure, shortened: as §1
[8] = system: Micrococcus luteus; assay: Antimicrobial activity against Micrococcus luteus at 5 ug; type: functional, organism-based; procedure, shortened: as §1
[9] = system: KB; assay: Cytotoxicity against vinblastine-resistant human KB cells; type: functional; details: read-out: ED50 (the source's name)
Procedure, shortened: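 The vinblastine-resistant KB-V1 line was tested both with and without added vinblastine in the cultured tumour-cell cytotoxicity panel. Results are reported as ED50.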

[10] = system: Plasmodium falciparum; assay: Antimalarial activity against chloroquine-sensitive Plasmodium falciparum D6 at 10 ug/ml; type: functional
[11] = system: LNCaP; assay: Cytotoxicity against human LNCAP cells; type: functional; details: read-out: ED50 (the source's name)
[12] = system: Micrococcus luteus; assay: Antimicrobial activity against Micrococcus luteus at 10 ug; type: functional, organism-based; procedure, shortened: as §1
[13] = Cytotoxicity against human BCA1 cells; type: functional; details: read-out: ED50 (the source's name)
[14] = system: KB; assay: Cytotoxicity against human KB cells; type: functional; details: read-out: ED50 (the source's name)
[15] = system: Penicillium oxalicum; assay: Antimicrobial activity against Penicillium oxalicum at 1 ug; type: functional; details: for zone of inhibition at 1 µg/disc: read-out: IZ; procedure, shortened: as §1
[16] = Cytotoxicity against human MEL-2 cells; type: functional; details: MEL2, read-out: ED50 (the source's name)
[17] = system: Penicillium oxalicum; assay: Antimicrobial activity against Penicillium oxalicum at 5 ug; type: functional; details: for zone of inhibition at 5 µg/disc: read-out: IZ; procedure, shortened: as §1
[18] = system: P388; assay: Cytotoxicity against mouse P388 cells; type: functional; details: read-out: ED50 (the source's name)
[19] = system: Micrococcus luteus; assay: Antimicrobial activity against Micrococcus luteus at 1 ug; type: functional, organism-based; procedure, shortened: as §1
[20] = system: Escherichia coli; assay: Antimicrobial activity against Escherichia coli at 0.1 ug; type: functional, organism-based; procedure, shortened: as §1
[21] = system: Penicillium oxalicum; assay: Antimicrobial activity against Penicillium oxalicum at 10 ug; type: functional; details: for zone of inhibition at 10 µg/disc: read-out: IZ; procedure, shortened: as §1
[22] = system: Escherichia coli; assay: Antimicrobial activity against Escherichia coli at 5 ug; type: functional, organism-based; procedure, shortened: as §1
[23] = system: KB; assay: Cytotoxicity against vinblastine-sensitive human KB cells; type: functional; details: read-out: ED50 (the source's name)
[24] = system: ZR-75-1; assay: Cytotoxicity against human ZR-75-1 cells; type: functional; details: read-out: ED50 (the source's name)
[25] = system: Lu1; assay: Cytotoxicity against human Lu1 cells; type: functional; details: read-out: ED50 (the source's name)
[26] = system: A-431; assay: Cytotoxicity against human A431 cells; type: functional; details: read-out: ED50 (the source's name)
[27] = system: Bacillus subtilis; assay: Antimicrobial activity against Bacillus subtilis at 1 ug; type: functional, organism-based; procedure, shortened: as §1
[28] = Cytotoxicity against human Col1 cells; type: functional; details: read-out: ED50 (the source's name)
[29] = system: Penicillium oxalicum; assay: Antimicrobial activity against Penicillium oxalicum at 0.8 ug; type: functional; details: read-out: IZ; procedure, shortened: as §1
[30] = system: Penicillium oxalicum; assay: Antimicrobial activity against Penicillium oxalicum at 1.6 ug; type: functional; details: read-out: IZ; procedure, shortened: as §1
[31] = system: Micrococcus luteus; assay: Antimicrobial activity against Micrococcus luteus at 0.1 ug; type: functional, organism-based; procedure, shortened: as §1
[32] = system: Mycobacterium tuberculosis; assay: Antimycobacterial activity against Mycobacterium tuberculosis at 128 uM; type: functional, organism-based
[33] = system: Mycobacterium avium; assay: Antimycobacterial activity against Mycobacterium avium at 128 uM; type: functional, organism-based
[34] = system: Bacillus subtilis; assay: Antimicrobial activity against Bacillus subtilis at 0.1 ug; type: functional, organism-based; procedure, shortened: as §1
[35] = target: Human immunodeficiency virus type 1 reverse transcriptase (Human immunodeficiency virus 1) (UniProt Q72547); assay: Inhibition of HIV1 RT at 200 uM
Procedure, shortened: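 HIV-1 reverse transcriptase inhibition was measured in an ELISA-based system.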

[36] = system: Penicillium oxalicum; assay: Antimicrobial activity against Penicillium oxalicum at 0.1 ug; type: functional; details: for zone of inhibition at 0.1 µg/disc: read-out: IZ; procedure, shortened: as §1
[37] = system: Penicillium oxalicum; assay: Antimicrobial activity against Penicillium oxalicum at 0.01 ug; type: functional; procedure, shortened: as §1
[38] = system: Monocyte; assay: Inhibition of IL1 biosynthesis in human monocytes; type: functional, cell-based
[39] = system: Monocyte; assay: Inhibition of LPS-stimulated IL1 production in human monocytes; type: functional, cell-based
[40] = Inhibition of TK assessed as residual activity at 200 ug/ml
Procedure, shortened: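 The enzyme was tyrosine kinase p56lck, with test compounds at 200 μg/mL. The read-out is the remaining enzyme activity.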

| SMILES | Activity [1] | IC50 [3] [µM] | Activity [4] | Activity [6] | Activity [7] | Activity [8] | EC50 [9] [µg/mL] | Activity [10] [%] | EC50 [11] [µg/mL] | Activity [12] | EC50 [14] [µg/mL] | zone of inhibition at 5 µg/disc [17] [mm] | Activity [19] | Activity [20] | zone of inhibition at 10 µg/disc [21] [mm] | Activity [22] | EC50 [23] [µg/mL] | EC50 [24] [µg/mL] | EC50 [25] [µg/mL] | Activity [27] | further results |
| --- | --- | --- | --- | --- | --- | --- | --- | --- | --- | --- | --- | --- | --- | --- | --- | --- | --- | --- | --- | --- | --- |
| CCCCCCC(=O)C(Br)=C(Br)Br | inactive | ≥ 200 | inactive | inactive | inactive | Active | > 20 | >50 | > 20 | Active | > 20 | 5 | inactive | inactive | 10 | inactive | > 20 | > 20 | > 20 | inactive | EC50 [2]: > 20 µg/mL; EC50 [5]: > 20 µg/mL; EC50 [13]: > 20 µg/mL; Activity [15]: inactive; EC50 [16]: > 20 µg/mL; EC50 [18]: > 5 µg/mL; EC50 [26]: > 20 µg/mL; EC50 [28]: > 20 µg/mL |
| Clc1ccc(COC(Cn2ccnc2)c2ccc(Cl)cc2Cl)c(Cl)c1 (centres undefined) [MICONAZOLE] |  |  |  |  |  |  |  |  |  |  |  |  |  |  |  |  |  |  |  |  | zone of inhibition at 0.8 µg/disc [29]: 3 mm; zone of inhibition at 1.6 µg/disc [30]: 5 mm |
| CCCCC1=C(Br)/C(=C/Br)OC1=O | inactive |  | inactive | Active | Active | Active | > 20 | >50 | 7.3 (≈ 23.5 µM) | Active | > 20 | 3 | Active | inactive | 3 | inactive | > 20 | 10.2 (≈ 32.9 µM) | > 20 | inactive | EC50 [2]: 10 µg/mL (≈ 32.3 µM); EC50 [5]: 2.2 µg/mL (≈ 7.1 µM); EC50 [13]: 9.8 µg/mL (≈ 31.6 µM); Activity [15]: inactive; EC50 [16]: 5.3 µg/mL (≈ 17.1 µM); Activity [31]: inactive; EC50 [18]: > 5 µg/mL; EC50 [26]: > 20 µg/mL; EC50 [28]: > 20 µg/mL |
| CCC[C@@H](OC(C)=O)C1=C(Br)[C@@](CI)(OC)OC1=O | inactive |  | inactive | inactive | inactive | Active | 7.1 (≈ 15.9 µM) | >50 | 12.9 (≈ 28.9 µM) | Active | 2.4 (≈ 5.37 µM) |  | inactive | inactive |  | inactive | 4.1 (≈ 9.17 µM) | 7.9 (≈ 17.7 µM) | > 20 | inactive | Activity [32]: inactive; IC50 [33]: 350 µM; Activity [15]: inactive; Activity [34]: inactive; Activity [35]: inactive; Activity [31]: inactive; Activity [17]: inactive; Activity [21]: inactive; Activity [36]: inactive |
| CCC[C@@H](OC(C)=O)C1=C(Br)/C(=C/Br)OC1=O | Active | 67 | inactive | Active | Active | Active | 1 (≈ 2.72 µM) | >50 | 0.5 (≈ 1.36 µM) | Active | 0.8 (≈ 2.17 µM) | 15 | Active | inactive | 16 | inactive | 2.1 (≈ 5.71 µM) | 1.6 (≈ 4.35 µM) | 1.7 (≈ 4.62 µM) | Active | Activity [32]: inactive; Activity [37]: inactive; IC50 [33]: 350 µM; zone of inhibition at 1 µg/disc [15]: 11 mm; Activity [35]: inactive; Activity [31]: inactive; IC50 [38]: 3 µM; IC50 [39]: 1.3 µM; zone of inhibition at 0.1 µg/disc [36]: 7 mm |
| CCCCC1=C(Br)C(=C(Br)Br)OC1=O | Active | ≥ 200 | inactive | Active | Active | Active | > 20 | >50 | 9.3 (≈ 23.9 µM) | Active | > 20 | 13 | inactive | inactive | 11 | Active | > 20 | 8.6 (≈ 22.1 µM) |  | inactive | EC50 [2]: > 20 µg/mL; EC50 [5]: > 20 µg/mL; Activity [37]: inactive; EC50 [13]: 6.4 µg/mL (≈ 16.5 µM); zone of inhibition at 1 µg/disc [15]: 8 mm; EC50 [16]: 4.2 µg/mL (≈ 10.8 µM); IC50 [38]: 3 µM; EC50 [18]: > 5 µg/mL; IC50 [39]: 1.8 µM; zone of inhibition at 0.1 µg/disc [36]: 1 mm; EC50 [26]: 10.5 µg/mL (≈ 27 µM); EC50 [28]: 12.4 µg/mL (≈ 31.9 µM) |
| CCC[C@@H](O)C1=C(Br)/C(=C/Br)OC1=O | Active | 76 | Active | Active | Active | Active | 0.1 (≈ 0.307 µM) | >50 | 0.2 (≈ 0.614 µM) | Active | 0.4 (≈ 1.23 µM) | 26 | Active |  | 27 | Active | 3.4 (≈ 10.4 µM) | < 0.1 | 0.3 (≈ 0.92 µM) | Active | Activity [40]: 3.4%; Activity [32]: inactive; Activity [37]: inactive; IC50 [33]: 350 µM; zone of inhibition at 1 µg/disc [15]: 20 mm; Activity [34]: Active; Activity [35]: inactive; Activity [31]: inactive; IC50 [38]: 1.5 µM; IC50 [39]: 0.6 µM; zone of inhibition at 0.1 µg/disc [36]: 6 mm |
